pIC50, pKi: −log10 of the molar value. Values after ≈ are worked out from the molar mass of the structure shown.

The subject of one assay is K562. The experiment in a line: Cytotoxicity against […] leukemic cell line, by means of standard proliferation assay. The class given is functional, cell-based. The settings on record: Homo sapiens.
In assay [1] the target is T1, Peptidyl-prolyl cis-trans isomerase FKBP1A (Homo sapiens, UniProt P62942). The experiment in a line: Compound was evaluated for its inhibitory effect on human FK506 binding protein 12 by means of protease-coupled PPIase assay. An outline of the steps:
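Recombinant hFKBP12 (14 nM) preincubated ≥5 min with effectors (0.01–200 μM, diluted from DMSO stocks, organic solvent usually below 0.1% v/v) in 35 mM HEPES pH 7.8. Reaction started with Suc-Ala-Phe-Pro-Phe-pNA (24.0 μM); α-chymotrypsin (410 μg/mL) as isomer-specific protease; 4-nitroaniline release read at 390 nm, 10 °C. First-order k_enz derived; IC50 from concentration dependence; mean ± SD of three determinations.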

The next assay relates to L929. The experiment in a line: Cytotoxicity against mouse L-929 fibroblast cell line, by means of standard proliferation assay. The class given is functional, cell-based.
Assay [2] concerns Rattus norvegicus. The experiment in a line: Weight difference between EDL muscles of axotomized left hind limbs and corresponding right controls 10 weeks (dose=30 mg/kg). It counts as functional, Muscle tissue. An outline of the steps:
(§1)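 Female HAN:Wist rats (4 months old) underwent left sciatic neurotomy with 30 mg/kg given locally at the lesion. EDL muscles were taken at 8 or 10 weeks and weighed relative to protein concentration. The % weight difference, lesioned left versus intact right limb, was expressed relative to placebo controls. Values are mean ± SD of n animals.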

The subject of assay [3] is Rattus norvegicus. The experiment in a line: Effect on Axonal Regeneration following sciatic nerve neurotomy at a dose of 30 mg/kg after 10 weeks. The class given is functional. Summed up: (§2)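 Left sciatic nerve cut (neurotomy) in 4-month-old female HAN:Wist rats under intramuscular Rompun/Ketavet anaesthesia. A single 30 mg/kg dose was applied at the lesion site. Walking behaviour was scored up to 8 or 10 weeks after surgery. Values are % increase in rate of functional recovery versus placebo-treated rats, given as mean ± SD of n animals.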

The subject of assay [4] is Rattus norvegicus. The experiment in a line: Weight difference between EDL muscles of axotomized left hind limbs and corresponding right controls 8 weeks (dose=30 mg/kg). The class given is functional, Muscle tissue. An outline of the steps:
as §1

In assay [5] the test system is Rattus norvegicus. The experiment in a line: Effect on Axonal Regeneration following sciatic nerve neurotomy at a dose of 30 mg/kg after 8 weeks. The class given is functional. An outline of the steps:
as §2

A short description of assay [6]: Inhibition constant(Ki) for inhibition of PPIase activity of Escherichia coli trigger factor (Conc=12 nM) of FKBPs family. Summed up: (§3)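 Protease-coupled PPIase assay with α-chymotrypsin 410 μg/mL and Suc-Ala-Phe-Pro-Phe-pNA 24.0 μM. Enzyme was preincubated at least 5 min with inhibitor (0.01–200 μM) in 35 mM HEPES pH 7.8, DMSO usually below 0.1%. 4-Nitroaniline release was read at 390 nm, 10 °C, and first-order k_enz derived. Ki came from nonlinear competitive-inhibition fit; mean ± SD of three.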

Assay [7] is described as follows: Inhibition constant(Ki) for inhibition of PPIase activity of Escherichia coli SlyD (Conc=2 uM) of FKBPs family. Summed up:
(§4)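 PPIase assay coupled to trypsin 210 μg/mL, using Suc-Ala-Phe-Pro-Arg-pNA 34.0 μM (SlyD) or Ac-Ala-Ala-Ser(P)-Pro-Arg-pNA 26.0 μM (hPin1). Enzyme was preincubated at least 5 min with inhibitor (0.01–200 μM) in 35 mM HEPES pH 7.8. Absorbance at 390 nm was followed at 10 °C, and first-order catalytic rate constants were fitted to a competitive model.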

Assay [8] can be described thus: Inhibition constant(Ki) for inhibition of PPIase activity of human Cyclophilin 18 (Conc=2 nM). Summed up: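 hCyp18 was expressed recombinantly in E. coli and assayed for PPIase activity with α-chymotrypsin 410 μg/mL and Suc-Ala-Phe-Pro-Phe-pNA 24.0 μM. It was preincubated at least 5 min with 0.01–200 μM inhibitor in 35 mM HEPES pH 7.8. 4-Nitroaniline was monitored at 390 nm, 10 °C, and constants were obtained by competitive nonlinear fit.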

Assay [9] in a line: Inhibition constant(Ki) for inhibition of PPIase activity of Escherichia coli parvulin (Conc=6 nM) of Parvulins sfamily.
Assay [10] addresses T1, Peptidyl-prolyl cis-trans isomerase FKBP1A. The experiment in a line: Inhibition constant(Ki) for inhibition of PPIase activity of human FK506 binding protein 12 (Conc=14 nM) of FKBPs family. An outline of the steps: as §3
Assay [11] has as its target Peptidyl-prolyl cis-trans isomerase NIMA-interacting 1 (Homo sapiens, UniProt Q13526). The experiment in a line: Inhibition constant(Ki) for inhibition of PPIase activity of human Peptidyl-prolyl cis-trans isomerase NIMA-interacting 1 (Conc=4 nM) of Parvulins family. Summed up: as §4
Assay [12] is described as follows: Inhibition constant(Ki) for inhibition of PPIase activity of Escherichia coli FK506 binding protein 26 (Conc=1 uM) of FKBPs family. An outline of the steps:
as §3

Assay [13] concerns Rattus norvegicus. The experiment in a line: Effect on Axonal Regeneration following sciatic nerve neurotomy at a dose of 1 mg/kg after 10 weeks. It counts as functional. Summed up:
(§5)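 Sciatic nerve of left hind leg lesioned (neurotomy) in 4-month-old female HAN:Wist rats under intramuscular Rompun (16 mg/kg)/Ketavet (125 mg/kg) anesthesia. Functional recovery scored from walking behavior. EDL muscle weights of the lesioned left limb and the unlesioned right limb compared, with weights related to protein concentration. Weight differences expressed as percentages relative to placebo; mean ± SD of n animals.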

Assay [14] has as its system Rattus norvegicus. The experiment in a line: Weight difference between EDL muscles of axotomized left hind limbs and corresponding right controls 10 weeks (dose=1 mg/kg). It counts as functional, Muscle tissue. Summed up:
as §5

T1 sequence (P62942 whole entry): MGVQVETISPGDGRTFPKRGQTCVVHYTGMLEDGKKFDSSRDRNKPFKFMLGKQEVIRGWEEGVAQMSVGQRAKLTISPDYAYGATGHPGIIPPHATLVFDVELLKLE
Chain of Peptidyl-prolyl cis-trans isomerase NIMA-interacting 1 (Q13526 whole entry): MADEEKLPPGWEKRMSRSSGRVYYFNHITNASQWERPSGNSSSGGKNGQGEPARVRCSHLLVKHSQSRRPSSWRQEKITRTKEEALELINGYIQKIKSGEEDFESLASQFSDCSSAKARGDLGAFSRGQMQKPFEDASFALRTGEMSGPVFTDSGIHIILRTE

One may read the IC50 as the point on the concentration scale where inhibition reaches its midpoint. Low values mean greater potency, high ones weaker potency. By pIC50 is commonly meant −log10 of the IC50, conventionally taken in molar units. For `CCOC(=O)CCCN1C(=O)CC(C[C@@H](O)[C@@H]2C[C@@H](C)C[C@H](C)C2=O)CC1=O`, the figures for the IC50 in the assay with K562 and with L929 were 109 µg/mL (≈ 276 µM) and 145 µg/mL (≈ 366 µM), respectively. The same compound gave a negative logarithm of the IC50 (pIC50) in [1] of 4.65.

For the compound `CC(=O)O[C@H](CC1CC(=O)NC(=O)C1)[C@@H]1C[C@@H](C)C[C@H](C)C1=O`, the half-maximal inhibitory concentration (IC50) amounted to 1.1 µg/mL (≈ 3.4 µM) in the assay on K562 and 9.3 µg/mL (≈ 28.8 µM) with L929. In assay [1], this compound showed a pIC50 below 3.70.

Regarding `C[C@@H]1C[C@@H]([C@H](O)CC2CC(=O)N(C)C(=O)C2)C(=O)[C@@H](C)C1`, the half-inhibitory concentration (IC50) in the assay on K562 was 133 µg/mL (≈ 449 µM); in the assay with L929 it was above 200 µg/mL. This compound gave a negative logarithm of the IC50 (pIC50) in assay [1] of 3.91.

For the compound `C[C@@H]1C[C@@H]([C@H](O)CC2CC(=O)N(Cc3ccccc3)C(=O)C2)C(=O)[C@@H](C)C1`, the IC50 in the assay with K562 is 81.6 µg/mL (≈ 220 µM); in the assay with L929, 135 µg/mL (≈ 364 µM). In [1], this compound had a pIC50 of 3.93.

On to `C[C@@H]1C[C@@H]([C@H](O)CC2CC(=O)N(CC(N)=O)C(=O)C2)C(=O)[C@@H](C)C1`, for which the IC50 in the assay with K562 turned out to be 4.6 µg/mL (≈ 13.6 µM); in the assay on L929, 5.3 µg/mL (≈ 15.7 µM). This compound had a pIC50 in assay [1] of 4.67.

In [1], `CCOC(=O)CN1C(=O)CC(C[C@@H](OC(=O)NC23C[C@H]4C[C@@H](C2)C[C@@H](C3)C4)[C@@H]2C[C@@H](C)C[C@H](C)C2=O)CC1=O` gave a pIC50 below 3.70.

Consider `CCOC(=O)CN1C(=O)CC(C[C@@H](O)[C@@H]2C[C@@H](C)C[C@H](C)C2=O)CC1=O`, for which the IC50 in the assay with K562 is 64.9 µg/mL (≈ 177 µM); with L929, 76.7 µg/mL (≈ 209 µM). For the same compound, in assay [1], the negative-log IC50 (pIC50) was 5.36. For the same compound, the results for the Weight difference in the assay with Rattus norvegicus [2] and with Rattus norvegicus [4] were 13% and 20%, respectively. In addition, the Walking behaviour is 14% with Rattus norvegicus [3] and 46% in the assay on Rattus norvegicus [5].

For the compound `C[C@@H]1C[C@@H]([C@H](O)CC2CC(=O)N(Cc3ccc(C#N)cc3)C(=O)C2)C(=O)[C@@H](C)C1`, the 50% inhibitory concentration (IC50) in the assay with K562 came to 0.8 µg/mL (≈ 2.02 µM); with L929 it was 1.4 µg/mL (≈ 3.53 µM). The compound also gave a pIC50 in assay [1] of 4.17.

In the case of `C[C@@H]1C[C@@H]([C@H](O)CC2CC(=O)NC(=O)C2)/C(=N\O)[C@@H](C)C1`, the values for the IC50 in the assay with K562 and in the assay with L929 were 116 µg/mL (≈ 393 µM) and 86.9 µg/mL (≈ 293 µM), respectively. The compound also gave a pIC50 in assay [1] of 3.75.

Usually pKi stands for −log10 of the Ki, conventionally taken in molar units. Lower therefore signals a large Ki. As for `C[C@@H]1C[C@@H]([C@H](O)CC2CC(=O)NC(=O)C2)C(=O)[C@@H](C)C1` [CYCLOHEXIMIDE], the IC50 with K562 and in the assay with L929 was below 0.39 µg/mL in each case. In assay [1], this compound showed a negative-log IC50 (pIC50) of 5.44. Besides, the negative-log Ki (pKi) in [6] is below 3.70; in [7] it was below 3.70; in assay [8], below 3.70; in assay [9], 3.73; in assay [10] it was 5.47; in assay [11], below 3.70. Further, the negative-log Ki (pKi) in assay [12] is 4.99.

In the assay on Rattus norvegicus [13], `C=CC[C@@H]1/C=C(\C)C[C@H](C)C[C@H](OC)[C@H]2O[C@@](O)(C(=O)C(=O)N3CCCC[C@H]3C(=O)O[C@H](/C(C)=C/[C@@H]3CC[C@@H](O)[C@H](OC)C3)[C@H](C)[C@@H](O)CC1=O)[C@H](C)C[C@@H]2OC` [TACROLIMUS ANHYDROUS] displayed a Walking behaviour of 100%. This compound also had a Weight difference in the assay with Rattus norvegicus [14] of 18%.
